Assays:
Prothrombin = Prothrombin (Homo sapiens, UniProt P00734); assay: Inhibition of human thrombin activity
Outline: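 Thrombin counterscreen using its natural substrate, fibrinogen. Result expressed as an IC50.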

[1] = molecular target: Vitamin K-dependent protein C (Homo sapiens, UniProt P04070); assay: Inhibition of human aPC
Homo sapiens [2] = organism: Homo sapiens; assay: Increase in thrombin generation in human moderate hemophilia A platelet poor plasma by thrombogram assay at 10 uM; format: functional; conditions: in the assay text read “10 nM” for “10 uM”
Outline: (§1)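 Calibrated automated thrombogram in human moderate hemophilia A platelet-poor plasma (FVIII < 5%). Thrombin generation triggered via the intrinsic coagulation pathway. Inhibitor incubated in the plasma at 10 and 20 nM alongside a 0 nM control. Read-out is the thrombin generation curve and its peak thrombin level (nM).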

Homo sapiens [3] = organism: Homo sapiens; assay: Increase in thrombin generation in human severe hemophilia A pooled poor platelet plasma at 20 nM relative to control by thrombogram assay
Homo sapiens [4] = organism: Homo sapiens; assay: Increase in thrombin generation in human moderate hemophilia A pooled poor platelet plasma by thrombogram assay at 20 uM; format: functional; conditions: in the assay text read “20 nM” for “20 uM”; outline: as §1

Chain of Vitamin K-dependent protein C (P04070 43-197 limits assumed): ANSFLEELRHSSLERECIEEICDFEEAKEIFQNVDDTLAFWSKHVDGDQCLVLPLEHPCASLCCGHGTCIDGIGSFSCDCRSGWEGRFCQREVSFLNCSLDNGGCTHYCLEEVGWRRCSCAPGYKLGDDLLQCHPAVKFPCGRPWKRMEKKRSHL
Chain of Vitamin K-dependent protein C (P04070 212-461 limits assumed): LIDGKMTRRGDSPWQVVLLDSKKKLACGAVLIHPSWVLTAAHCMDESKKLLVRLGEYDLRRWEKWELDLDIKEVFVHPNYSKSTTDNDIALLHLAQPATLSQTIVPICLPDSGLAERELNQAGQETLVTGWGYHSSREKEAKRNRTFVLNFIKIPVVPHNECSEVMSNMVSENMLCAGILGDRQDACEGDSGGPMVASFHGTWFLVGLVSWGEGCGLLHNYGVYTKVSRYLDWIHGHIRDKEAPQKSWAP

Row | IC50 (Prothrombin) | IC50 [1] | SMILES | Activity (Homo sapiens [2]) | Activity (Homo sapiens [3]) | Activity (Homo sapiens [4])
1 | 1.25 µM | 0.1 µM | N=C(N)c1ccc(CNC(=O)C2(NC(=O)[C@@H](CC3CCCCC3)NCC(=O)O)Cc3ccccc3C2)cc1 |  |  | 
2 |  | > 33 µM | CC(C)[C@@H](NCC(=O)O)C(=O)N[C@H](C(=O)NCc1ccc(C(=N)N)cc1)C(c1ccccc1)c1ccccc1 |  |  | 
3 | 13.3 µM | 0.71 µM | CC(C)[C@@H](NCC(=O)O)C(=O)N[C@@H](Cc1ccccc1)C(=O)NCc1ccc(C(=N)N)cc1 |  |  | 
4 | 300 µM | 2.04 µM | CC[C@@H](NCC(=O)O)C(=O)NC1(C(=O)NCc2ccc(C(=N)N)cc2)Cc2ccccc2C1 |  |  | 
5 | 300 µM | 3.83 µM | CC(C)(C)[C@@H](NCC(=O)O)C(=O)NC1(C(=O)NCc2ccc(C(=N)N)cc2)Cc2ccccc2C1 |  |  | 
6 | > 300 µM | 9.28 µM | CC(C)[C@@H](NCC(=O)O)C(=O)NC1(C(=O)NCc2ccc(C(=N)N)cc2)Cc2cc3ccccc3cc2C1 |  |  | 
7 | 10 µM | 11.3 µM | N=C(N)c1ccc(CNC(=O)C2(NC(=O)[C@@H](Cc3ccccc3)NCC(=O)O)Cc3ccccc3C2)cc1 |  |  | 
8 | > 33 µM | > 33 µM | N=C(N)c1ccc(CNC(=O)C2(NC(=O)[C@@H](NCC(=O)O)C3CCCCC3)Cc3ccccc3C2)cc1 |  |  | 
9 | 100 µM | > 33 µM | N=C(N)c1ccc(CNC(=O)C2(NC(=O)CNCC(=O)O)Cc3ccccc3C2)cc1 |  |  | 
10 | 47 µM |  | N=C(N)c1ccc(CNC(=O)C2(NC(=O)[C@H](NCC(=O)O)C3CCCCC3)Cc3ccccc3C2)cc1 | 160 nM | 201 nM | 160 nM
11 | > 300 µM | 0.43 µM | CC(C)[C@@H](NCC(=O)O)C(=O)NC1(C(=O)NCc2ccc(C(=N)N)cc2)Cc2cccc3cccc(c23)C1 |  |  | 
12 | 85 µM | 1.12 µM | CCC(C)[C@@H](NCC(=O)O)C(=O)NC1(C(=O)NCc2ccc(C(=N)N)cc2)Cc2ccccc2C1 (some centres undefined) |  |  | 
13 | 0.77 µM | 0.25 µM | CC(C)[C@@H](NCC(=O)O)C(=O)NC1(C(=O)NCc2ccc(C(=N)N)cc2)Cc2ccc3ccccc3c2C1 (some centres undefined) |  |  | 
14 | > 300 µM | 44 µM | CC(C)(NCC(=O)O)C(=O)NC1(C(=O)NCc2ccc(C(=N)N)cc2)Cc2ccccc2C1 |  |  | 
15 | 4.4 µM | 53 µM | N=C(N)c1ccc(CNC(=O)C2(NC(=O)C3(NCC(=O)O)CCCC3)Cc3ccccc3C2)cc1 |  |  | 
16 | 33 µM | 9.08 µM | C[C@@H](NCC(=O)O)C(=O)NC1(C(=O)NCc2ccc(C(=N)N)cc2)Cc2ccccc2C1 |  |  | 
17 | > 33 µM | 0.75 µM | CC(C)C[C@@H](NCC(=O)O)C(=O)NC1(C(=O)NCc2ccc(C(=N)N)cc2)Cc2ccccc2C1 |  |  | 
18 | > 300 µM | 12.7 µM | CC(C)[C@@H](NCC(=O)O)C(=O)NC1(C(=O)NCc2ccc(C(=N)N)cc2)Cc2ccccc2-c2ccccc2C1 |  |  | 
19 | > 33 µM | 10.9 µM | COc1cc2c(cc1OC)CC(NC(=O)[C@H](NCC(=O)O)C(C)C)(C(=O)NCc1ccc(C(=N)N)cc1)C2 |  |  | 
20 | > 33 µM | 0.35 µM | CC(C)[C@@H](NCC(=O)O)C(=O)N[C@H](C(=O)NCc1ccc(C(=N)N)cc1)C1Cc2ccccc2C1 |  |  | 
21 | > 300 µM | 0.8 µM | CC(C)[C@@H](NCC(=O)O)C(=O)NC1(C(=O)NCc2ccc(C(=N)N)cc2)Cc2ccccc2C1 |  |  | 
22 | 100 µM | 1.7 µM | CC(C)[C@@H](NCC(=O)O)C(=O)NC1(C(=O)NCc2ccc(C(=N)N)cc2)Cc2ccncc2C1 (some centres undefined) |  |  | 
23 | 300 µM | 1.07 µM | CC(C)[C@@H](NCC(=O)O)C(=O)NC1(C(=O)NCc2ccc(C(=N)N)cc2)Cc2cccnc2C1 (single isomer, unassigned; diastereomer 1) |  |  | 
24 | 300 µM | 1.14 µM | CC(C)[C@@H](NCC(=O)O)C(=O)NC1(C(=O)NCc2ccc(C(=N)N)cc2)Cc2cccnc2C1 (single isomer, unassigned; diastereomer 2) |  |  | 
